From PubChem BioAssay
TAAR1 antag: human TAAR1 antagonism | CHO RD-HGA16 TAAR1, Fluo-8 calcium fluorescence, antagonist | Q96RJ0 | 1.5% of 360,000 active | inhibition, % at 3 µM | AID 624466;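 active = inhibition above a per-plate cutoff, the mean inhibition of test compounds on that plate plus 3 SD, cut at about 49% in these data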;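 note: 0% = DMSO plus EC80 beta-PEA response and 100% = DMSO alone without agonist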
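Material: CHO RD-HGA16 cells bearing hTAAR1; compound dosing: one-point dosing, 3 µM nominal final; schedule: dye loading 75 min at 37 °C, then 30 min room temperature; measured by: calcium fluorescence with Fluo-8; control set: vehicle and agonist controls; replication: n of 1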
zfTRPN1 agonist: activates the zebrafish TRPN1 channel; HEK293 zebrafish TRPN1-YFP, Fluo-8 calcium fluorescence; 100% = response to 87 µM carbachol; activation, % at 3 µM; 0.18% of 220,000 active;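 active = activation above its plate's cutoff, the mean activation of test wells on that plate plus 3 SD, cut at about 19% in these data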;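 note: 0% = DMSO alone and 100% = 87 µM carbachol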
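System: zebrafish TRPN1-YFP in HEK293 cells / Dosing: 3 µM single point / Timing: dye loading 1 h at 37 °C, then 30 min room temperature / Signal: Fluo-8 calcium fluorescence, excitation 470-495 nm, emission 515-575 nm / Read-out basis: percent activation from peak over basal fluorescence ratio, control-normalized / Control set: high carbachol 87 µM, low DMSO alone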
TAAR1 ag: agonists of human TAAR1; Q96RJ0; CHO RD-HGA16 TAAR1, Fluo-8 calcium fluorescence; vehicle wells 0%, saturating PEA agonist 100%; activation, % at 3 µM; 0.99% of 360,000 active;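 active = activation above the mean activation of all test compounds in the run plus 3 SD, cut at about 38% in these data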
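Test system: RD-HGA16 (CHO) cells co-expressing Gα16 and hTAAR1 | Doses: Single dose, 3 µM | Schedule: 17-24 h seeding, 75 min 37 °C dye, 30 min RT | Evaluation: % activation from peak over basal fluorescence ratio, DMSO-to-PEA scaled | Technique: Kinetic Fluo-8 calcium fluorescence | Benchmarks: Low control DMSO, high control PEA (EC100)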
TRPML3 ag: human mucolipin-3 channel agonism | Q8TDD5 | HEK293 TRPML3-YFP, Fluo-8 calcium fluorescence; 100% = the carbachol control signal | activation, % at 3 µM | 0.29% of 220,000 active;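 active = activation above its plate's cutoff, the mean activation of the plate's test wells plus 3 SD, cut at about 12% in these data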;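 note: 0% = DMSO only wells and 100% = carbachol wells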
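Test system – HEK293 line with stable expression of human TRPML3-YFP channel · Control set – carbachol 87 µM final as high control (100%), DMSO as low control (0%) · Signal – Fluo-8 calcium dye fluorescence, ex 470-495, em 515-575 nm · Incubation – 1-h 37 °C dye load, 5-s basal, 120-s post-compound reads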
GPR7 antag: antagonists of human GPR7 (neuropeptides B/W receptor 1); P48145; GPR7-expressing cells, fluorescence antagonist assay; inhibition, % at 4.4 µM; 1.1% of 290,000 active; in the data active = inhibition above about 16%, passing the limit was not always enough;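 note: cells stimulated with the agonist NPW; 0% = agonist with vehicle and 100% = vehicle without agonist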
Target sequence (P48145 whole entry, looked up): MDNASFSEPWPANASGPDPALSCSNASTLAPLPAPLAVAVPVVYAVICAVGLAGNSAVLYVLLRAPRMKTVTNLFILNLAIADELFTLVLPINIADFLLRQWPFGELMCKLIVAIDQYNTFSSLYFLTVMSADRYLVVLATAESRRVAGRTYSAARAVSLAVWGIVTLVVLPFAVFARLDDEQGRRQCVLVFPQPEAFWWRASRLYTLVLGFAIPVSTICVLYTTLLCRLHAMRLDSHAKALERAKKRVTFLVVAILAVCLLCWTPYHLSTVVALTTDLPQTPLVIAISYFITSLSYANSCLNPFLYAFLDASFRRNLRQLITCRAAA
LANA-H2A inh: blocks KSHV LANA binding to histone H2A/H2B; cell-free LANA-H2A/H2B peptide, fluorescence polarization; inhibition, % (concentration not given with the values); AID 2629; 0.6% of 320,000 active; Q9QR71; in the data active = inhibition mostly above about 10%, no sharp cut-off; inactive = mostly below about 6.7%
TRPN1 counter: counter-screen for TRPML3 agonists: agonists of zebrafish TRPN1 channel | 10% of 310 active | AID 1525 | HEK293 zebrafish TRPN1-YFP, Fluo-8 calcium fluorescence; scaled: carbachol wells 100%, DMSO wells 0% | activation, % at 3 µM | shares compounds with TRPML3 ag;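 active = mean activation over replicates above a set limit taken from the earlier TRPN1 channel primary screen, cut at about 19% in these data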;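 note: 100% = carbachol and 0% = 0.3% DMSO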
TRPML3 confirm: confirmation of human TRPML3 channel agonists. HEK293 TRPML3-YFP, Fluo-8 calcium fluorescence; 100% set by carbachol, 0% by DMSO. AID 1526. shares compounds with TRPML3 ag. activation, % at 3 µM. 80% of 310 active;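 active = activation above a set limit derived from the earlier primary screen, cut at about 12% in these data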
GPR7 antag conf: human GPR7 antagonism, confirmation assay; inhibition, % at 4.4 µM; 52% of 2,400 active; GPR7-expressing cells, calcium fluorescence antagonist mode; shares compounds with GPR7 antag; AID 1952; in the data active = inhibition above about 24%;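 note: stimulated with the GPR7 agonist NPW; 0% = agonist plus vehicle and 100% = vehicle alone without agonist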
MCHR1 antag: antagonizes human MCHR1, a GPR7 antagonist counter-screen; shares compounds with GPR7 antag; AID 2148; 62% of 2,400 active; inhibition, % at 4.4 µM; MCHR1-expressing cells, fluorescence antagonist assay; in the data active = inhibition above about 22%;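 note: 0% = vehicle with agonist and 100% = vehicle without agonist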
* marks the source's active call; other numbers are inactive results; · = not tested or not shown; + = active, no number. Most compounds without a hit are left out; they make up all but 3.4% or so of the library.

SMILES | TAAR1 antag | zfTRPN1 agonist | TAAR1 ag | TRPML3 ag | GPR7 antag | LANA-H2A inh | others
CCOC(=O)C1(c2ccccc2)CCN(CCC(=O)Nc2ccc(OC)cc2)CC1 | -16 | · | 5 | · | · | ·
Cc1ccccc1-[n+]1c(-c2ccccc2)cc(-c2ccccc2)cc1-c1ccccc1 | 38 | · | 9 | · | · | -1
CN1CC[C@@H]2CN[C@H](c3ccccc3)C[C@@H]21 | -7 | · | 0 | · | · | ·
COC(=O)C1C(c2ccc(C)cc2)CC2CCC1N2C (stereo not given) | -2 | · | 2 | · | · | ·
C[C@]12C=CC(=O)C=C1CC[C@@H]1[C@@H]2CC[C@]2(C)C(=O)CC[C@@H]12 | 10 | · | 1 | · | · | ·
O=c1[nH]c2ccccc2n1C1CCN(C(c2nnnn2C2CCCCC2)C2CC2)CC1 (stereo not given) | 52* | · | 58* | · | · | ·
CCOC(=O)C1(c2ccccc2)CCN(CCC(=O)Nc2cccc(Br)c2)CC1 | 50* | · | 17 | · | · | ·
C[C@]12CCC3[C@@H](CCC4=CC(=O)CC[C@@]43C=O)C1CCC2=O (stereo not given in full) | -7 | · | 0 | · | 28* | 0 | GPR7 antag conf=-9;MCHR1 antag=7
O=C1CCCN1CC#CCN1CCCC1 | -12 | 3 | 8 | 27* | -11 | 0 | TRPN1 counter=6;TRPML3 confirm=35*
O=c1[nH]c2ccccc2n1C1CCN(C(c2nnnn2Cc2ccccc2)C2CC2)CC1 (stereo not given) | 63* | · | 17 | · | · | ·
CC1=CC2OC3CC4OC(=O)C=CC=CC(=O)OCCC(C)C(O)C(=O)OCC2(CC1)C4(C)C31CO1 (stereo not given) | 89* | · | 28 | · | · | ·
COC1CC=C2CCN3CCC4=C(CC(=O)OC4)C23C1 (stereo not given) | -14 | · | 2 | · | · | ·
CN1C2CCC1CC(OC(c1ccccc1)c1ccc(Cl)cc1)C2 (stereo not given) | 30 | · | 24 | · | · | ·
COC(=O)C(O)(c1ccc(N(C)C(=O)c2ccc(Cl)c(Cl)c2)cc1)C(F)(F)F (stereo not given) | 16 | 2 | 5 | 1 | 33* | 6 | GPR7 antag conf=30*;MCHR1 antag=-3
Cc1ccc2n1Cc1cnnn1-c1ccccc1-2 | -4 | · | 1 | · | · | ·
CCOc1cc2c(cc1OCC)-n1cccc1C(c1ccc(F)cc1)NC2 (stereo not given) | 1 | · | 11 | · | -1 | -4
O=c1[nH]c2ccccc2n1C1CCN(C(c2nnnn2C2CCCC2)C2CC2)CC1 (stereo not given) | 40 | · | 26 | · | · | ·
CSCCC(c1nnnn1C1CCCCC1)N1CCC(n2c(=O)[nH]c3ccccc32)CC1 (stereo not given) | 62* | · | 20 | · | · | ·
CCOc1cc2c(cc1OCC)-n1cccc1C(c1ccc(C(C)C)cc1)NC2 (stereo not given) | -8 | · | 25 | · | 36* | 1 | GPR7 antag conf=34*;MCHR1 antag=62*
Oc1ccccc1-[n+]1c(-c2ccccc2)cc(-c2ccccc2)cc1-c1ccccc1 | 51* | · | 8 | · | · | -1
Cc1c(CCN)ccc2c1[nH]c1ccccc12 | -12 | 2 | 26 | 2 | 37* | 2 | GPR7 antag conf=37*;MCHR1 antag=27*
NCCc1c(Cc2ccccc2)[nH]c2ccccc12 | -12 | · | 5 | · | · | 0
O=C(NC(=O)c1c(F)cccc1F)Nc1cc(Cl)c(F)c(Cl)c1F | -2 | -1 | 3 | 0 | + | -7
